Assay outcomes as filed in PubChem BioAssay.
Rows were chosen to be rich in hits. Some 3.1% of all compounds tested hit in one or more screens of this group.
F508del corr – F508del CFTR correction, initial screen, CFBE line, single point; CFBE cells, YFP halide quenching; stimulated with forskolin plus potentiator P3; % fluorescence drop versus neutral controls; activity (quench increase), % at 7.58 µM; hit rate 0.36% among 350,000;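 active = mean added fluorescence quench of at least 8% versus neutral control, with both replicates also reaching 8%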;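 note: cells transiently co-express mutant CFTR-F508del with the halide-sensitive YFP; corrector assay measuring rescue of mutant channel to the surface after 24 h compound exposure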
ERAP1 HTS inh – human ERAP1 aminopeptidase inhibitors, primary screen, biochemical, single point, plate reader; Endoplasmic reticulum aminopeptidase 1 (Homo sapiens), Q9NZ08; recombinant ERAP1, Leu-AMC fluorescence, 60 min; inhibition, % at 10.7 µM; hit rate 0.15% among 340,000;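 active = mean replicate inhibition of at least 30%, or all replicates individually reaching that 30% level; inactive = mean below 30% and not every replicate reaching it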;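 note: 0% = neutral control wells and 100% = L-leucinethiol positive control wells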
SIRT5 block – SIRT5 desuccinylase inhibitors, primary screen, biochemical, fluorescence imaging, single point, set 5 | NAD-dependent protein deacylase sirtuin-5, mitochondrial (Homo sapiens), Q9NXA8 | Purified SirT5, succinyl-peptide AMC, trypsin-coupled fluorescence | inhibition, % at 15 µM | hit rate 1.1% among 330,000 | AID 652115, 2013; in the data active = inhibition above about 15%
Target sequence (Q9NXA8 whole entry, looked up): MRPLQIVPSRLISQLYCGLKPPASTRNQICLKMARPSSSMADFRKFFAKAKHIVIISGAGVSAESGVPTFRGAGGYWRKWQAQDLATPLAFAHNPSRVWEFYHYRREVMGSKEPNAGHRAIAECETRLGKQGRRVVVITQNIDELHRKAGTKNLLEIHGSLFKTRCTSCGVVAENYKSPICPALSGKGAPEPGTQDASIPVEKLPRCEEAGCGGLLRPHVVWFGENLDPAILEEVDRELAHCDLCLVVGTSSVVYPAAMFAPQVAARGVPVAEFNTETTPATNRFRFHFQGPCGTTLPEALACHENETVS
rRNA inh HTS – reduced GFP signal of wild-type E. coli, primary screen, bacterial rRNA inhibitor project, GFP/RFP fluorescence, OD600, single point; hit rate 1.6% among 350,000; GFP signal change (wild-type ribosome), % (no concentration beside the values); E. coli WT GFP vs humanized-ribosome RFP mutants, 24 h; stronger effect = lower value; DMSO median 0, no signal -100;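 active = significant combined selectivity score with lowered wild-type GFP, culture density cut under 30%, mutant RFP and density less affected; inactive = any of these conditions unmet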
S100A4 MyoIIA – inhibitors of S100A4-myosin IIA peptide binding, primary screen, biochemical, fluorescence polarization, TAMRA-MyoIIA peptide; AID 652163, 2013; inhibition, % at 10.7 µM; Protein S100-A4 (Homo sapiens), P26447; hit rate 0.14% among 360,000;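 active = mean inhibition of at least 70% across replicates, with every replicate also reaching that level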
Target sequence (P26447 whole entry, looked up): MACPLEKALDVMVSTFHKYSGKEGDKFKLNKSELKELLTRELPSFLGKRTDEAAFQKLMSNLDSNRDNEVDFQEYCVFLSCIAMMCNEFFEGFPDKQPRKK
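Test system: S100A4 monomer protein. Medium: HEPES buffer with Ca2+, pH 7.2. Reagent: fluorescent myosin IIA peptide, 5 nM. Compound dosing: single-point compound testing. Timing: 5 min between mix addition and reading. Benchmarks: DMSO neutral and TFP positive wells.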
Starred values were filed as active, the others as inactive; ? = inconclusive; nt = not tested or not shown; ! = not active in a repeat.

SMILES	F508del corr	ERAP1 HTS inh	SIRT5 block	rRNA inh HTS	S100A4 MyoIIA
C[C@@H]1CN([C@H](C)CO)C(=O)c2cc(NC(=O)Nc3ccc(F)cc3)ccc2O[C@@H](C)CCCCO[C@H]1CN(C)S(=O)(=O)c1cn(C)cn1	-1.8	3.4	-3.4	2.0	2.8
Fc1ccc2nc(C3CCN(Cc4nc(CC5CC5)no4)CC3)[nH]c2c1	8.6*	3.2	-0.9	-3.6	-2.8
CC1(C)CC(=O)C2=C(C1)OC(N)=C(C#N)C2c1ccccc1 (stereo unspecified)	nt	2.7	4.2	-0.3	-4.7
N#C/C(=C/c1ccc(OCc2ccc(C(=O)O)cc2)c(Br)c1)c1cccc(F)c1	-2.5	1.9	-2.8	-27.0*	-25.5
Cc1c(C(=O)c2ccc(N(C)C)cc2)c2ccccn2c1CCC#N	-0.7	5.2	112.1*	-10.8	-4.1
CC(C)NC(=O)Nc1ccc2c(c1)C(=O)N([C@H](C)CO)C[C@@H](C)[C@H](CN(C)Cc1ccc(C(F)(F)F)cc1)O2	4.6	0.8	15.2*	4.3	2.1
C[C@H]1CN([C@@H](C)CO)C(=O)c2cc(C#CC3(O)CCCC3)cnc2O[C@H]1CN(C)Cc1ccccn1	0.9	-3.0	-2.5	3.9	4.1
CC=Cc1ccc2n(c1=O)C[C@@H]1[C@@H](CO)[C@H](C(=O)NCc3ccccc3F)N(CC)[C@H]21 (mixture of isomers)	1.2	-0.8	16.4*	0.1	-8.3
C[C@@H]1CN([C@H](C)CO)C(=O)c2cccc(NC(=O)c3cnccn3)c2O[C@H]1CN(C)C(=O)Nc1ccc2c(c1)OCO2	-5.8	1.9	-1.6	1.9	?
Cc1ccc(S(=O)(=O)Nc2ccc3c(c2)C(=O)N([C@H](C)CO)C[C@@H](C)[C@H](CN(C)Cc2ccc(Cl)c(Cl)c2)OCCCC[C@H](C)O3)cc1	-0.3	-2.8	18.6*	2.0	-57.9
C[C@@H]1CCCCO[C@@H](CN(C)Cc2ccccc2)[C@H](C)CN([C@H](C)CO)C(=O)c2cc(NC(=O)c3ccncc3)ccc2O1	5.2	-0.6	-2.8	2.6	-4.7
COc1ccccc1CNc1nc2cc(-c3ccc(OC)c(OC)c3)sc2c(=O)n1C	2.8	7.3	19.8*	-8.8	18.9
CS(=O)(=O)N[C@H]1C[C@@H]2O[C@H](CO)CC[C@@H]2O[C@@H]1CCc1ccc(-c2ccccc2F)cc1	-0.7	4.7	0.5	nt	8.6
O=C(Nc1nc(-c2ccc3c(c2)OCCO3)cs1)C1CCCC1	2.9	2.6	-0.6	-33.6*	-5.0
COCC[N+]1(C)CCCCC1	2.6	89.0*	-1.5	15.8	9.9
C[C@H]1CN([C@@H](C)CO)C(=O)c2cc(NC(=O)CCC(F)(F)F)ccc2O[C@H]1CN(C)Cc1ccc(C(F)(F)F)cc1	3.8	1.3	19.8*	-4.8	2.9
CN1c2ccc(Br)cc2[C@H]2[C@H](CCN2C(=O)CN2CCOCC2)[C@@H]1CO	0.1	1.1	-1.6	8.6	-2.4
CCN(CC(=O)NCc1ccc(F)cc1)CC(=O)Nc1ccccc1-c1ccccc1	-1.3	-3.5	3.1	-33.2*	2.3
Cc1cccc(Oc2nc(-c3ccccn3)nc3ccccc23)c1	4.3	nt	3.9	-17.8	0.6
Cc1cc(C(=O)CSc2nnc(C3CC3)n2C2CC2)c(C)n1C(C)C	-1.9	1.7	-2.5	-9.6	-4.8
C[C@@H]1CN([C@@H](C)CO)C(=O)Cc2cc(NC(=O)C3CCCCC3)ccc2O[C@@H]1CN(C)Cc1ccc(Cl)c(Cl)c1	4.9	2.8	6.9	-4.7	-16.0
O=C(Nc1ccccc1F)N1C[C@H]2[C@@H](c3ccccc31)[C@@H](CO)N2C(=O)c1ccccn1	9.7*	3.0	9.8	-1.3	61.3
O=C(c1ccc(F)cc1)N(CC1CCC1)C[C@@H]1N[C@H](CO)[C@@H]1c1ccccc1	0.9	0.9	0.2	0.1	1.6
CC(=O)Nc1cccc(-n2nnc(SCC(=O)c3ccccc3)n2)c1	1.5	3.7	-1.6	-36.4*	-8.2
CC(=O)Nc1ccc(S(=O)(=O)N2c3ccc(F)cc3CCC2C)cc1 (stereo unspecified)	0.4	3.3	-2.0	-34.6	-2.3
Cc1cc(C)n2ncc(-c3cccc(Br)c3)c2n1	1.5	3.3	-3.9	-54.0	-9.7
